Assay results: PMC6393846 (Future Microbiology, 2019)
In brackets after ≈: the same amount, converted by molar mass.

Columns and labels:
S. epidermidis = experiment: Antibiotics combined with plantaricins, summary statements; type: cell-based, Staphylococcus epidermidis; details: summary in abstract/discussion; PlnEF with antibiotic; strain not specified
Summary of the method: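 Broth microdilution with S. epidermidis grown overnight in LB at 37 °C with shaking and adjusted by viable count. Twofold antibiotic series: vancomycin and teicoplanin 0.097–50 μg/ml, gentamicin 0.0097–5 μg/ml, tetracycline 0.016–8 μg/ml. Each well also held a fixed paired plantaricin at 12.5 or 6.25 μM, each partner peptide equimolar. MIC/MBC read after 20 h.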

[1] = tested on: Staphylococcus epidermidis ATCC 12228; experiment: microbe, parasite or virus in culture; details: ATCC12228
[2] = tested on: S. epidermidis 126 (hGISE clinical isolate); experiment: Broth microdilution MIC/MBC, clinical isolate; type: cell-based, Staphylococcus epidermidis; details: for MIC: Staphylococcus epidermidis
[3] = tested on: Staphylococcus epidermidis ATCC 12228; details: for reduction of the MIC of the antibiotic in the presence of PlnJK: 12.5 μM PlnJK with antibiotic versus antibiotic alone
[4] = 12.5 μM PlnEF with antibiotic versus antibiotic alone

| Compound | enhancement of the effects of the antibiotic by plantaricin (S. epidermidis) [fold] | MBC [1] [µg/mL] | MIC [1] [µg/mL] | reduction of the MBC of the antibiotic in the presence of PlnEF [2, 4] [fold] | reduction of the MIC of the antibiotic in the presence of PlnEF [2, 4] [fold] | MIC [2] [µg/mL] | reduction of the MIC of the antibiotic in the presence of PlnJK [3] | reduction of the MIC of the antibiotic in the presence of PlnEF [3, 4] [fold] |
| --- | --- | --- | --- | --- | --- | --- | --- | --- |
| CN[C@H](CC(C)C)C(=O)N[C@H]1C(=O)N[C@@H](CC(N)=O)C(=O)N[C@H]2C(=O)N[C@H]3C(=O)N[C@H](C(=O)N[C@H](C(=O)O)c4cc(O)cc(O)c4-c4cc3ccc4O)[C@H](O)c3ccc(c(Cl)c3)Oc3cc2cc(c3O[C@@H]2O[C@H](CO)[C@@H](O)[C@H](O)[C@H]2O[C@H]2C[C@](C)(N)[C@H](O)[C@H](C)O2)Oc2ccc(cc2Cl)[C@H]1O [Vancomycin] | > 30 | 6.25 (≈ 4.31 µM) | 3.1 (≈ 2.14 µM) | – | – | – | – | – |
| CNC(C)C1CCC(N)C(OC2C(N)CC(N)C(OC3OCC(C)(O)C(NC)C3O)C2O)O1 (stereo not drawn) [Gentamicin] | > 500 | – | 0.31 (≈ 0.649 µM) | 260 | 500 | > 5 | approximately sevenfold | – |
| Teicoplanin | > 30 | – | – | – | – | – | twofold | – |
| CN(C)[C@@H]1C(O)=C(C(N)=O)C(=O)[C@@]2(O)C(O)=C3C(=O)c4c(O)cccc4[C@@](C)(O)[C@H]3C[C@@H]12 [Tetracycline] | > 500 | – | – | – | 125 | ≥ 2 | – | 500 |
